# Published values of several laboratories.
# Protocols differ between the studies behind these lines.
# Effect on: cell growth or viability
SMILES,cell line,technique,concentration,time,measurement,result
CCCCCCCCCCCCCCCCCCOc1cccc(CC(=O)OCCC[N+](C)(C)C)c1,HOP-62,SRB,10 µM,,inhibition,15.9%
O=C(CCCCCCC(=O)Nc1ccccc1)NO,OCI-Ly1,ATP luminescence,0.1 µM,5 days,viability,162%
CCCCCCCCCCCCCCCCCCOc1cccc(CC(=O)OCC[N+]2(C)CCCC2)c1,HOP-62,SRB,10 µM,,inhibition,9.94%
CN(C)CCNC(=O)c1ccc(-c2nc3ccc4[nH]ncc4c3c3c2CCCC3)cc1,K562,resazurin,,72 h,GI50,1300 nM
O=C(Nc1ccc(-c2ccccc2)cc1)[C@H]1O[C@H](O[C@@H]2[C@@H](OCc3ccc4ccccc4c3)[C@H](O[C@H]3O[C@H](CNS(=O)(=O)O)[C@@H](OCc4ccc5ccccc5c4)C[C@H]3NS(=O)(=O)O)[C@@H](NS(=O)(=O)O)C[C@H]2NS(=O)(=O)O)[C@H](OCc2ccc3ccccc3c2)[C@@H](NS(=O)(=O)O)[C@@H]1OCc1ccc2ccccc2c1,4T1,CCK-8,,48 h,EC50,12.5 µM
CCCCCCCCCCCCCCCCCCOc1cccc(CC(=O)OCC[N+](CC)(CC)CC)c1,HOP-62,SRB,10 µM,,inhibition,30.9%
Cc1n[nH]c2ccc3nc(-c4ccc(C(=O)NCCN(C)C)cc4F)c4c(c3c12)CCCCC4,K562,resazurin,,72 h,GI50,2000 nM
O=C(CCCCCCSc1ccc2ccccc2c1)NO,OCI-Ly1,ATP luminescence,0.1 µM,5 days,viability,194%
CCCCCCCCCCCCCCCCCCOc1ccccc1CC(=O)OCC[N+](CC)(CC)CC,HOP-62,SRB,10 µM,,inhibition,59%
O=C(Nc1ccc(Cl)cc1)C1CCCN(C(=O)c2cc(C(F)(F)F)cc(C(F)(F)F)c2)C1 (racemic),OCI-Ly1,ATP luminescence,0.1 µM,5 days,viability,191%
CN(C)CCNC(=O)c1ccc(-c2nc3ccc4[nH]ncc4c3c3c2COCC3)cc1,K562,resazurin,,72 h,GI50,3500 nM
COC(=O)CNC(=O)C(=O)OC,OCI-Ly1,ATP luminescence,0.5 µM,5 days,viability,168%
C[C@H](Nc1ccc2c(c1)OCCn1cc(N3C(=O)OC[C@H]3C(F)F)nc1-2)C(N)=O,ESS-1,ATP luminescence,,5 days,EC50,0.341 µM
CC(=O)OC[C@H]1O[C@@H](n2cnc(N)nc2=O)[C@H](OC(C)=O)[C@@H]1OC(C)=O,OCI-Ly1,ATP luminescence,0.5 µM,5 days,viability,169%
NCCNC(=O)c1ccc(-c2nc3ccc4[nH]ncc4c3c3c2CCCC3)cc1,K562,resazurin,,72 h,GI50,6100 nM
